Source: PMC8089085 (Drug Design, Development and Therapy, 2021)
Like-named read-outs stand apart in the source and are kept apart here.

Experiments:
[1] = tested on: healthy subjects; assay: Tolerability assessment; assay type: in vivo, human; details: after multiple administrations in healthy subjects
Procedure, shortened: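 Healthy subjects given at least one dose were followed from first administration to study end. Monitoring covered vital signs (systolic and diastolic pressure, pulse rate), physical examinations and adverse events. Events were elicited by nonleading open questioning and individual interviews, and each was judged for relation to the investigational drug.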

[2] = assay type: in vivo, human
Procedure, shortened: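 Randomized open-label three-way crossover in healthy subjects: six sequences, five per sequence, ≥7 days washout. SGLT2 inhibitor 25 mg, PPAR-γ agonist 0.5 mg or both given orally once daily for 5 days, fasting ≥8 h. EDTA plasma sampled predose and 0.33–24 h after fifth dose; UPLC-MS/MS, calibration 5.00–1000 ng/mL. Noncompartmental analysis; mixed-effect model giving geometric mean ratios with 90% CI.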

[3] = empagliflozin, with vs without lobeglitazone
[4] = lobeglitazone, with vs without empagliflozin

| 90% CI of AUCtau combination therapy-to-monotherapy ratio [2, 3] | 90% CI of Cmax,ss combination therapy-to-monotherapy ratio [2, 3] | 90% CI of AUCtau combination therapy-to-monotherapy ratio [2, 4] | 90% CI of Cmax,ss combination therapy-to-monotherapy ratio [2, 4] | Structure (SMILES) | other tolerability parameters (laboratory test results, vital signs, physical examination) [1] |
| --- | --- | --- | --- | --- | --- |
| 0.945–1.133 | 0.956–1.150 | – | – | OC[C@H]1O[C@@H](c2ccc(Cl)c(Cc3ccc(O[C@H]4CCOC4)cc3)c2)[C@H](O)[C@@H](O)[C@@H]1O [Empagliflozin] | no clinically significant findings |
| – | – | 0.851–1.018 | 0.869–0.995 | COc1ccc(Oc2cc(N(C)CCOc3ccc(CC4SC(=O)NC4=O)cc3)ncn2)cc1 (stereo not drawn) [Lobeglitazone] | no clinically significant findings |
